ChEMBL document CHEMBL6127097, “Structure-Guided Discovery of cis-Hexahydro-pyrido-oxazinones as Reversible, Drug-like Monoacylglycerol Lipase Inhibitors” (J Med Chem, 2024)
Values belong to the molecule of their own block, whether it stands above or below them. Calls of active or inactive are those of the source. The rule behind the calls is not given here.

Assays:
[1] = target: T1, Monoglyceride lipase (Rattus norvegicus) (UniProt Q8R431); experiment: Binding affinity to rat MAGL assessed as association rate constant by SPR analysis
T1 sequence (whole entry): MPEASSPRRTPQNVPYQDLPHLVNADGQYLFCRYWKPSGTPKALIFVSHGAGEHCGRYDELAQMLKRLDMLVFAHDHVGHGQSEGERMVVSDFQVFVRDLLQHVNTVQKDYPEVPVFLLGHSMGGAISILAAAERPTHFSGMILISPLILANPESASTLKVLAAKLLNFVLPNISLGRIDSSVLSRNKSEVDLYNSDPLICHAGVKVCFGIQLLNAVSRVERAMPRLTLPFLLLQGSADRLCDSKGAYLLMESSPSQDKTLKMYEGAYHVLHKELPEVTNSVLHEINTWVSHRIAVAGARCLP
Outline: (§1)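 Human or rat MAGL was immobilized by amine coupling without ethanolamine quenching. Runs were done at 18 °C in 10 mM HEPES, 150 mM NaCl, 0.05% P20, 50 µM EDTA, pH 7.4, with 1% DMSO. Single-cycle kinetics used five concentrations, top 1 µM in 2-fold steps, at 30 µL/min, giving kon, koff and Kd.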

Homo sapiens = organism: Homo sapiens; experiment: Inhibition of serotonin transporter (unknown origin) at 10 uM relative to control
Outline: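 Cerep panel of 50 off-targets, percent inhibition at 10 µM.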

Mus musculus [2] = experiment: Upregulation of brain 2-AG level in ip dosed mouse measured after 4 hrs; type: functional, organism-based; details: dose 3-30 mg/kg
Outline: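 Mice dosed i.p. in NaCl/DMSO/TW80 (80/10/10): 3, 10 or 30 mg/kg with sacrifice at 4 h, or 30 mg/kg over a 24 h time course. Brain extract 2-AG and AA were measured by LC/MS.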

[3] = target: T2, Monoglyceride lipase (Mus musculus) (UniProt O35678); experiment: In vivo receptor occupancy at MAGL receptor in mouse at 30 mg/kg, ip measured after 4 hrs; type: functional, organism-based
T2 sequence (whole entry): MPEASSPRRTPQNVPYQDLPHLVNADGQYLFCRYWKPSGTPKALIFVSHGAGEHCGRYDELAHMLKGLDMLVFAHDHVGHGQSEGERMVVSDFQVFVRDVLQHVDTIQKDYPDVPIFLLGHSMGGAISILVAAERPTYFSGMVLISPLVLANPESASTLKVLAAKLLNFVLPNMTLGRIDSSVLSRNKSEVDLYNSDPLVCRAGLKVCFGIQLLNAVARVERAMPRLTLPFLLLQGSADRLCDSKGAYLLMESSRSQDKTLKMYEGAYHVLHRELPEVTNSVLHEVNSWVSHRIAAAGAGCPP

[4] = target: T2, Monoglyceride lipase (Mus musculus); experiment: In vivo receptor occupancy at MAGL receptor in mouse at 3 mg/kg, ip measured after 4 hrs; type: functional, organism-based
[5] = target: T2, Monoglyceride lipase (Mus musculus); experiment: In vivo receptor occupancy at MAGL receptor in mouse at 30 mg/kg, ip measured after 24 hrs; type: functional, organism-based
Outline: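 Mice dosed 30 mg/kg i.p. in NaCl/DMSO/TW80 (80/10/10). Brain proteome was prepared at set time points over 24 h and MAGL occupancy read by activity-based protein profiling.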

Mus musculus [6] = experiment: Antiinflammatory activity in LPS-induced CD-1 mouse neuroinflammation model assessed as decrease in peripheral tissue IL-1beta mRNA expression at 30 mg/kg, ip measured after 6 hrs by qRT-PCR analysis; type: functional, organism-based
Outline: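 CD-1 mice were dosed with NaCl + vehicle, LPS (5 mg/kg) + vehicle, or LPS + inhibitor at 30 mg/kg i.p. (vehicle NaCl/DMSO/Tween 80, 80/10/10). They were sacrificed 6 h post-compound. LCN2 and IL1b mRNA in peripheral tissue were measured by droplet digital qRT-PCR.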

[7] = Chemical stability at pH 1 incubated for 2 hrs; type: physicochemical; details: buffer, pH 1, 2 h
Outline: (§2)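 Compound was held in aqueous buffer at the stated pH for 2 h at 37 °C.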

[8] = Chemical stability at pH 10 incubated for 2 hrs; type: physicochemical; details: buffer, pH 10, 2 h; outline: as §2
Monoglyceride lipase [9] = target: T3, Monoglyceride lipase (Homo sapiens, UniProt Q99685); experiment: Binding affinity to human MAGL assessed as equilibrium dissociation constant by SPR analysis; outline: as §1
T3 sequence (Q99685 whole entry): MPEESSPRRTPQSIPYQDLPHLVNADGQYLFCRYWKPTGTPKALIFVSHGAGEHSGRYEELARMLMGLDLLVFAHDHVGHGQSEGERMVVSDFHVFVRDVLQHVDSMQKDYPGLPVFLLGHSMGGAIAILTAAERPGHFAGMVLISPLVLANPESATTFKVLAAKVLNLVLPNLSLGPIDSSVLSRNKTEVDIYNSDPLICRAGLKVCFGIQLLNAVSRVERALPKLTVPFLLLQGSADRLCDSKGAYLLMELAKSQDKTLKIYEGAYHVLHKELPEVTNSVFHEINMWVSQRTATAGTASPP

[10] = Plasma protein binding in rat assessed as fraction unbound by equilibrium dialysis based LC-MS/MS method; type: ADME, cell-free
[11] = Clearance in Wistar rat at 1 mg/kg, iv measured upto 24 hrs by LC-MS/MS analysis; type: ADME, organism-based; details: in vivo
Outline: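 Male Wistar rats (N = 3 per group) received a single dose. The i.v. dose was 1 mg/kg in NMP/0.9% NaCl 30:70. The p.o. dose was 5 mg/kg in NMP/HPMC/diisooctyl sulfosuccinate 10:90. Blood was taken into K2EDTA from 0.083 (i.v.) or 0.25 h to 24 h. Plasma was assayed by LC-MS/MS and analysed non-compartmentally.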

[12] = Oral bioavailability in Wistar rat at 5 mg/kg measured upto 24 hrs by LC-MS/MS analysis; type: ADME, organism-based; details: in vivo
Outline: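 Male Wistar rats, single dose. i.v. in NMP/0.9% NaCl 30:70; p.o. and i.p. in NMP/HPMC/diisooctyl sulfosuccinate 10:90; 3 per i.v./p.o. group, 6 i.p. K2EDTA plasma sampled 0.083–7 h, plus 24 h for i.v./p.o.; brain and CSF at 1, 2, 7 h (i.p. only). LC-MS/MS, noncompartmental analysis.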

[13] = Average drug concentration in mouse plasma at 3 mg/kg, ip measured after 4 hrs; type: ADME, organism-based; details: in vivo
Outline: (§3)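 Mice received 3, 10 or 30 mg/kg i.p. The compound was dissolved in DMSO/Tween 80 (1:1) and diluted with 8 parts saline (NaCl/DMSO/TW80 80/10/10). Plasma was taken 4 h after injection and average concentrations reported.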

[14] = Average drug concentration in mouse plasma at 10 mg/kg, ip measured after 4 hrs; type: ADME, organism-based; details: in vivo; outline: as §3
[15] = Average drug concentration in mouse plasma at 30 mg/kg, ip measured after 4 hrs; type: ADME, organism-based; details: in vivo; outline: as §3
[16] = Drug concentration in mouse CSF at 3 mg/kg, ip measured after 4 hrs; type: ADME, organism-based, Cerebrospinal fluid; details: read-out: Ct
[17] = Drug concentration in mouse CSF at 30 mg/kg, ip measured after 16 hrs; type: ADME, organism-based, Cerebrospinal fluid; details: read-out: Ct
Monoglyceride lipase [18] = target: T4, Monoglyceride lipase (Rattus norvegicus, UniProt Q8R431); experiment: Inhibition of rat MAGL using native substrate by Rapidfire MS assay
T4 sequence (Q8R431 whole entry): T1 sequence (whole entry)

Monoglyceride lipase [19] = target: T3, Monoglyceride lipase; experiment: Inhibition of human MAGL using native substrate by Rapidfire MS assay

K [1]: 2.6 10^5/M/s | inhibition (Homo sapiens): 57% | Activity [3]: 93% | Activity [4]: 49% | Activity [5]: 5%
Compound: O=C1CO[C@H]2CCN(C(=O)N3CCC(Cc4ccc(C(F)(F)F)cc4)CC3)C[C@H]2N1 [listing 1 of 2 here]
Activity (Mus musculus [2]): Dose-Dependent Effect | Activity (Mus musculus [6]): inactive

Stability [7]: Stable | Stability [8]: Stable | Kd (Monoglyceride lipase [9]): 45 nM | fraction unbound [10]: 0.032 | clearance [11]: 4.6 mL/min/kg | bioavailability [12]: 115% | Cave [13]: 1901 nM | Cave [14]: 7496 nM | Cave [15]: 27765 nM | concentration at 4 h [16]: 31.2 nM | concentration at 16 h [17]: 48 nM | IC50 (Monoglyceride lipase [18]): 71 nM | IC50 (Monoglyceride lipase [19]; read-out: IC50): 32 nM | IC50 (Monoglyceride lipase [19]; read-out: pIC50 (converted)): 28.2 nM
Compound: O=C1CO[C@H]2CCN(C(=O)N3CCC(Cc4ccc(C(F)(F)F)cc4)CC3)C[C@H]2N1 [listing 2 of 2 here]
